Results: ChEMBL document CHEMBL2086296, “Synthesis of novel quinoline-2-one based chalcones of potential anti-tumor activity” (Eur J Med Chem, 2012)

How the values were obtained:
EKVX = assay: Cytotoxicity against human EKVX cells after 24 hrs by SRB assay; type: functional
Method in brief: (§1)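 NCI 60-line screen. Cells in RPMI 1640 with 5% FBS and 2 mM L-glutamine, seeded at 5,000–40,000 cells/well by doubling time, then incubated 24 h at 37 °C, 5% CO2 before dosing. Time-zero plates fixed with TCA at drug addition. DMSO stocks diluted in medium with gentamicin to five concentrations, […]. Protein read by SRB staining. GI50, TGI and LC50 derived relative to control and time-zero.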

NCI-H226 [1] = assay: (§2) Cytotoxicity against human NCI-H226 cells after 24 hrs by SRB assay; type: functional; conditions: NCI-H226, 24 h; method in brief: as §1
NCI-H23 = assay: Cytotoxicity against human NCI-H23 cells after 24 hrs by SRB assay; type: functional; conditions: NCI-H23, 24 h; method in brief: as §1
NCI-H460 = assay: Cytotoxicity against human NCI-H460 cells after 24 hrs by SRB assay; type: functional; conditions: NCI-H460, 24 h; method in brief: as §1
NCI-H522 = assay: Cytotoxicity against human NCI-H522 cells after 24 hrs by SRB assay; type: functional; conditions: NCI-H522, 24 h; method in brief: as §1
NCI-H322M [2] = assay: (§3) Cytotoxicity against human NCI-H322M cells after 24 hrs by SRB assay; type: functional; method in brief: as §1
HT-29 = assay: Cytotoxicity against human HT-29 cells after 24 hrs by SRB assay; type: functional; conditions: HT-29, 24 h; method in brief: as §1
SF-268 = assay: Cytotoxicity against human SF268 cells after 24 hrs by SRB assay; type: functional; conditions: SF-268, 24 h; method in brief: as §1
SNB-75 = assay: Cytotoxicity against human SNB75 cells after 24 hrs by SRB assay; type: functional; conditions: SNB-75, 24 h
Method in brief: (§4)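 NCI 60-cell screen. Cells are grown in RPMI 1640 with 5% FBS and 2 mM L-glutamine and seeded at 5,000–40,000 cells/well according to doubling time. They are preincubated 24 h at 37 °C in 5% CO2, and Tz plates are TCA-fixed at drug addition. Drug stock is in DMSO, diluted in medium with gentamicin, and tested at five concentrations (100, 10, 1.0, 0.1, […]). Protein is read by SRB staining. GI50, TGI and LC50 are derived relative to time-zero and control wells.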

Malme-3M [3] = assay: (§5) Cytotoxicity against human MALME-3M cells after 24 hrs by SRB assay; type: functional; method in brief: as §1
M14 [4] = assay: (§6) Cytotoxicity against human M14 cells after 24 hrs by SRB assay; type: functional; conditions: M14, 24 h; method in brief: as §1
IGROV-1 [5] = assay: (§7) Cytotoxicity against human IGROV1 cells after 24 hrs by SRB assay; type: functional; conditions: IGROV-1, 24 h; method in brief: as §1
SN12C = assay: Cytotoxicity against human SN12C cells after 24 hrs by SRB assay; type: functional; method in brief: as §1
UO-31 [6] = assay: (§8) Cytotoxicity against human UO31 cells after 24 hrs by SRB assay; type: functional; conditions: UO-31, 24 h; method in brief: as §4
786-0 = assay: Cytotoxicity against human 786-0 cells after 24 hrs by SRB assay; type: functional; conditions: 786-0, 24 h; method in brief: as §1
DU-145 [7] = assay: (§9) Cytotoxicity against human DU145 cells after 24 hrs by SRB assay; type: functional; conditions: DU-145, 24 h; method in brief: as §1
MCF7 = assay: Cytotoxicity against human MCF7 cells after 24 hrs by SRB assay; type: functional; conditions: MCF7, 24 h; method in brief: as §1
MDA-MB-231 = assay: Cytotoxicity against human MDA-MB-231 cells after 24 hrs by SRB assay; type: functional; conditions: MDA-MB-231, 24 h; method in brief: as §1
T47D = assay: Cytotoxicity against human T47D cells after 24 hrs by SRB assay; type: functional; method in brief: as §4
HL-60 [8] = assay: (§10) Cytotoxicity against human HL60 cells after 24 hrs by SRB assay; type: cell-based; conditions: hl-60, 24 h
Method in brief: (§11)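 NCI 60-cell screen. Cells grown in RPMI 1640 with 5% FBS and 2 mM L-glutamine, seeded at 5,000–40,000 cells/well, preincubated 24 h at 37 °C in 5% CO2. Drug stock in DMSO, diluted in medium with gentamicin; five final concentrations, 100, 10, 1.0, 0.1 and […]. Time-zero plates were TCA-fixed. Protein read by SRB staining; GI50, TGI and LC50 taken relative to time-zero.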

NCI-H226 [9] = assay: as §2; type: cell-based; conditions: nci-h226, 24 h; method in brief: as §11
NCI-H322M [10] = assay: as §3; type: cell-based; method in brief: as §11
COLO 205 = assay: Cytotoxicity against human COLO205 cells after 24 hrs by SRB assay; type: cell-based; conditions: colo 205, 24 h; method in brief: as §11
Malme-3M [11] = assay: as §5; type: cell-based; method in brief: as §11
HL-60 [12] = assay: as §10; type: functional; conditions: HL-60, 24 h; method in brief: as §1
SK-MEL-5 = assay: Cytotoxicity against human SK-MEL-5 cells after 24 hrs by SRB assay; type: cell-based; conditions: sk-mel-5, 24 h; method in brief: as §11
UACC-62 = assay: Cytotoxicity against human UACC62 cells after 24 hrs by SRB assay; type: cell-based; conditions: uacc-62, 24 h
Method in brief: (§12)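 NCI 60-cell-line screen: cells grown in RPMI 1640 with 5% FBS and 2 mM L-glutamine, seeded at 5,000–40,000 cells/well by doubling time, and preincubated 24 h at 37 °C in 5% CO2. Time-zero plates were TCA-fixed. DMSO stocks were diluted in medium with gentamicin to five concentrations (100, 10, 1.0, 0.1, […]). Protein was read by SRB, and GI50, TGI and LC50 were derived against time-zero.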

SK-MEL-2 = assay: Cytotoxicity against human SK-MEL-2 cells after 24 hrs by SRB assay; type: cell-based; conditions: sk-mel-2, 24 h; method in brief: as §11
M14 [13] = assay: as §6; type: cell-based; conditions: m14, 24 h; method in brief: as §11
SK-MEL-28 = assay: Cytotoxicity against human SK-MEL-28 cells after 24 hrs by SRB assay; type: cell-based; conditions: sk-mel-28, 24 h; method in brief: as §11
IGROV-1 [14] = assay: as §7; type: cell-based; conditions: igrov-1, 24 h; method in brief: as §11
OVCAR-4 = assay: Cytotoxicity against human OVCAR4 cells after 24 hrs by SRB assay; type: cell-based; conditions: ovcar-4, 24 h; method in brief: as §11
SK-OV-3 = assay: Cytotoxicity against human SKOV3 cells after 24 hrs by SRB assay; type: cell-based; conditions: sk-ov-3, 24 h; method in brief: as §12
ACHN = assay: Cytotoxicity against human ACHN cells after 24 hrs by SRB assay; type: cell-based; method in brief: as §11
RXF 393 = assay: Cytotoxicity against human RXF393 cells after 24 hrs by SRB assay; type: cell-based; conditions: rxf 393, 24 h; method in brief: as §11
UO-31 [15] = assay: as §8; type: cell-based; conditions: uo-31, 24 h; method in brief: as §12
DU-145 [16] = assay: as §9; type: cell-based; conditions: du-145, 24 h; method in brief: as §11

`O=C(/C=C/c1cc2ccccc2[nH]c1=O)c1ccc(Cl)cc1` was tested, and the GI50 (EKVX) was 4.92 µM, the TGI (EKVX) was greater than 100 µM and the GI50 (NCI-H226 [1]) was 11.6 µM. It also gave a TGI (NCI-H226 [1]) of 38.9 µM, a GI50 (NCI-H23) of 5.37 µM and a TGI (NCI-H23) of 93.3 µM. The GI50 (NCI-H460) was 3.99 µM, the TGI (NCI-H460) was 18.9 µM and the GI50 (NCI-H522) was 2.23 µM. It also gave a TGI (NCI-H522) of 6.58 µM, a GI50 (NCI-H322M [2]) of 13.4 µM and a TGI (NCI-H322M [2]) of 79 µM. For the same molecule, the GI50 (HT-29) was 3.84 µM, the TGI (HT-29) was 22.5 µM and the GI50 (SF-268) was 7.15 µM. It also gave a TGI (SF-268) of 63.1 µM, a GI50 (SNB-75) of 6.21 µM and a TGI (SNB-75) of 48.8 µM. It also gave a GI50 (Malme-3M [3]) of 9.42 µM, a TGI (Malme-3M [3]) of 35.3 µM and a GI50 (M14 [4]) of 7.54 µM. The TGI (M14 [4]) was 39.7 µM, the GI50 (IGROV-1 [5]) was 3.71 µM and the TGI (IGROV-1 [5]) was 14.7 µM. For the same molecule, the GI50 (SN12C) was 8.16 µM, the TGI (SN12C) was greater than 100 µM and the GI50 (UO-31 [6]) was 5.27 µM. For the same molecule, the TGI (UO-31 [6]) was greater than 100 µM, the GI50 (786-0) was 13.8 µM and the TGI (786-0) was greater than 100 µM. It also gave a GI50 (DU-145 [7]) of 4.08 µM, a TGI (DU-145 [7]) of 48.9 µM and a GI50 (MCF7) of 2.41 µM. The TGI (MCF7) was greater than 100 µM, the GI50 (MDA-MB-231) was 6.16 µM and the TGI (MDA-MB-231) was 28.3 µM. The GI50 (T47D) was 7.31 µM, the TGI (T47D) was greater than 100 µM and the LC50 (HL-60 [8]) was greater than 100 µM. It also gave an LC50 (NCI-H226 [9]) greater than 100 µM, an LC50 (NCI-H322M [10]) greater than 100 µM and an LC50 (COLO 205) greater than 100 µM. For the same molecule, the LC50 (Malme-3M [11]) was greater than 100 µM, the GI50 (HL-60 [12]) was 2.47 µM and the TGI (HL-60 [12]) was greater than 100 µM. It also gave an LC50 (SK-MEL-5) greater than 100 µM, an LC50 (UACC-62) greater than 100 µM and an LC50 (SK-MEL-2) of 72.6 µM. It also gave an LC50 (M14 [13]) greater than 100 µM, an LC50 (SK-MEL-28) greater than 100 µM and an LC50 (IGROV-1 [14]) of 50.7 µM. It also gave an LC50 (OVCAR-4) greater than 100 µM, an LC50 (SK-OV-3) greater than 100 µM and an LC50 (ACHN) of 90.6 µM. The LC50 (RXF 393) was greater than 100 µM, the LC50 (UO-31 [15]) was greater than 100 µM and the LC50 (DU-145 [16]) was greater than 100 µM.
